Calls of active or inactive are those of the source. No cut-off for these calls is given here.
Experiments:
[1] = Inhibition of RANKL-stimulated osteoclastogenesis in mouse RAW264 cells assessed as reduction in TRAP activity after 4 days in presence of RANKL; assay type: functional, cell-based
Outline: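 Murine RAW264 cells differentiated with RANKL (50 ng/mL) for 4 days, with or without compound at a range of concentrations. TRAP activity was read as absorbance at 405 nm, and the IC50 was taken from inhibition of RANKL-induced TRAP up-regulation. Cytotoxicity toward RAW264 cells was also checked.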

[2] = Cytotoxicity against mouse RAW264 cells assessed as cell survival at 5 uM relative to control; assay type: toxicity; settings: read-out: Survival
RAW264 [3] = assay: Inhibition of RANKL-stimulated osteoclastogenesis in mouse RAW264 cells assessed reduction in TRAP-positive multinucleated cells at 10 uM after 4 days in presence of RANKL by TRAP-staining based microscopic analysis; assay type: functional, cell-based
Outline: (§1)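 RAW264 cells were treated with RANKL (50 ng/mL) plus compound at 10 or 20 μM, or without compound, for 4 days. They were then stained with TRAP-staining solution, which stains positive cells red. TRAP-positive multinuclear cells (≥3 nuclei) were counted by microscopy.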

RAW264 [4] = assay: Inhibition of RANKL-stimulated osteoclastogenesis in mouse RAW264 cells assessed reduction in TRAP-positive multinucleated cells at 20 uM after 4 days in presence of RANKL by TRAP-staining based microscopic analysis; assay type: functional, cell-based; outline: as §1

SMILES	IC50 [1]	viability at 5 µM [2]	inhibition (RAW264 [3])	inhibition (RAW264 [4])
C[C@]12CC(=O)[C@@H](O)[C@](C)(CO)[C@@H]1CC[C@@]1(C)c3cocc3CC[C@H]21 [SPONGIADIOL]	> 50 µM	97%	–	–
C[C@]12CCC[C@](C)(C(=O)O)[C@@H]1CC[C@@]1(C)C3=C(CC[C@H]21)C(=O)N(CCc1ccccc1)C3	13 µM	100%	Active	–
CC(C)CCN1CC2=C(C1=O)[C@]1(C)CC[C@@H]3[C@](C)(CCC[C@]3(C)C(=O)O)[C@H]1CC2	> 50 µM	100%	–	–
CC(C)CCN1CC2=C(CC[C@@H]3[C@@]4(C)CCC[C@](C)(C(=O)O)[C@@H]4CC[C@@]23C)C1=O	18 µM	87%	–	Active
C[C@]12C[C@@H](O)C(=O)[C@](C)(CO)[C@@H]1CC[C@@]1(C)c3cocc3CC[C@H]21 [ISOSPONGIADIOL]	> 50 µM	96%	–	–
CC(C)CN1CC2=C(CC[C@@H]3[C@@]4(C)CCC[C@](C)(C(=O)O)[C@@H]4CC[C@@]23C)C1=O	> 50 µM	100%	–	–
CO[C@H]1O[C@@H](OC)C2=C1CC[C@@H]1[C@@]3(C)CCC[C@](C)(C(=O)O)[C@@H]3CC[C@@]21C	> 50 µM	98%	–	–
C[C@]12CCC[C@](C)(C(=O)O)[C@@H]1CC[C@@]1(C)c3cocc3CC[C@H]21	> 50 µM	100%	–	–
C[C@]12CCC[C@](C)(C(=O)O)[C@@H]1CC[C@@]1(C)C3=C(CC[C@H]21)CNC3=O	> 50 µM	100%	–	–
C[C@]12CCC[C@](C)(C(=O)O)[C@@H]1CC[C@@]1(C)C3=C(CC[C@H]21)CN(CCc1ccccc1)C3=O	> 50 µM	97%	–	–
CC(C)CN1CC2=C(C1=O)[C@]1(C)CC[C@@H]3[C@](C)(CCC[C@]3(C)C(=O)O)[C@H]1CC2	> 50 µM	100%	–	–
